The values below come from the EternaBench riboswitch data.

This data set deals with MS2 coat protein. In words: apparent Kd, MS2 coat protein; higher = weaker binding; RNA-MaP array; FMN 200 µM where present. A digest of the protocol: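 Apparent Kd: the median of filtered binding-curve fits from single clusters. Designs were transcribed on Illumina sequencing-chip clusters by stalled E. coli RNA polymerase and titrated with SNAP-549-labelled MS2 coat protein from 0.7 or 1.5 nM, doubling to 3 µM, in 100 mM Tris-HCl pH 7.5, 80 mM KCl, 4 mM MgCl2, BSA, DTT, yeast tRNA and Tween-20. Each series ran without and then with constant ligand, and green signal was normalised to red-channel RNA signal and control-cluster median Fmax.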

Where [1] appears, read: designed as: ON switch for flavin mononucleotide, no ligand.
Setting [2] is: ligand present: flavin mononucleotide, designed as: ON switch for flavin mononucleotide.
[3] abbreviates: designed as: OFF switch for flavin mononucleotide, no ligand.
The mark [4] stands for this setting: ligand present: flavin mononucleotide, designed as: OFF switch for flavin mononucleotide.

A word on the apparent Kd: it is the concentration giving half-maximal binding under the conditions of the assay. As to “UCCAAACCGUAGAAGGGUGACAUGAGGAUCACCCAUGUGCAGCAGCCGUGAACGGCCAUGCUGCCACAGGAUAUACGGAGGAGU”, the “apparent Kd” value turned out to be 28.9 nM under setting [1] and 67.3 nM under setting [2].
As to “AACAGUACAGGAUAUACAUGAGGAUCACCCAUGUGAGAAUUAAGUGGCGUACCACAAUGUAGAAGGGUACUGGA”, the “apparent Kd” value was 77.4 nM under setting [3] and 65.5 nM under setting [4].
For “CGCUAUGACAUAGGAUAUUGAUACAUGAGGAUCACCCAUGUCAACCAUGAAGCUCGAAUUGUUGACAAGAAGGAUGUGGUAGCG”, the “apparent Kd” value is, setting by setting: under setting [1], 157 nM; under setting [2], 72.9 nM.
With “CACGUCAGGAAACGGAGCGGCCAACAUGAGGAUCACCCAUGUGAGGAUAUGCCUACUAAAAGUAGGCAGAAGGCACAAUUGGCA”, the “apparent Kd” value under setting [3] came to 36.7 nM and the “apparent Kd” value under setting [4] was found to be 94.9 nM.
Consider “AAUUUCAGAUGAGGAUAUUGACAUGAGGAUCACCCAUGUAUUUGGGAAUGUUUACUGAAUUCUUACAAGAAGGUAUACGAACUU”, for which the “apparent Kd” value by setting is: under setting [3], 237 nM; under setting [4], 164 nM.
Consider “UGCGUCUAGACAGGAUAUCAAGGACGCCUACAUGAGGAUCACCCAUGUCGGCGGAGCAGCUCCGUUGAGAAGGGUCAUCGCAAC”, for which the “apparent Kd” value reads like this: under setting [1], 66.5 nM; under setting [2], 24.2 nM.
For “UAUAUAAUUAAGAGCUGGAAAACAACAUGAGGAUCACCCAUGUAGGAUAUCAGCACGAUAAGUGCUGAGAAGGACUACCAGCUC”, the “apparent Kd” value was 14 nM under setting [3] and 16.8 nM under setting [4].
Consider “AAAAGUUUGGAGGAUAUCCAUCCAAACGGAUAAGGAGAAGGCCGGACAUGAGGAUCACCCAUGUGAUUAGGUUA”, for which the “apparent Kd” value under setting [3] stood at 14.2 nM and the “apparent Kd” value under setting [4] stood at 24.8 nM.
In the case of “GUCAGCUCGUGAGGAUAUACAACACUGCUUCGGCAGUGUAUUAGGAUCACAUGAGGAUCACCCAUGUAGAAGGCACGAGCUGAU”, the “apparent Kd” value is, setting by setting: under setting [3], 16.3 nM; under setting [4], 323 nM.
In the case of “GUGGUCAGACAUGAGGAUCACCCAUGUGGAAUAAAUAAGGUUUAGGAUAUGGAAUAUAGGAUAUACCAGAAGGAAGGGUUGGUG”, the “apparent Kd” value by setting is: under setting [1], 125 nM; under setting [2], 135 nM.
On to “GAUUUCUCAUGAGGAUAUGCUCGCAUUUCAAGAGCAGAAGGUAUGUCAUUAGACAUGAGGAUCACCCAUGUAGUUAAGAUUGAA”, for which the “apparent Kd” value turned out to be 72 nM under setting [1] and 44.7 nM under setting [2].
On the same counts, the results for “UCAUUUAUUACAGGAUAUGUUAGUAUACAGUUGUUUGGUUAUUACAUAUUAACAGAAGGGUAGAACAUGAGGAUCACCCAUGUA” are 95.7 nM and 52.3 nM.
As to “GUAGCUAUCGGAGGAUAUUCAUACCGGAAACGGACAUGAGGAUCACCCAUGUGGCGAAAGACUUGGGAGAAGGCCGAUAGCUAC”, the “apparent Kd” value came out at 183 nM under setting [1] and 35.5 nM under setting [2].
In the case of “GGCAGAGACGUUAACAUGAGGAUCACCCAUGUCGAAGGAGAUGAGGAUAUCGUAUACGAUGUAUAUGAGAAGGCAUGGUCUGCC”, the “apparent Kd” value is, setting by setting: under setting [1], 18.8 nM; under setting [2], 7.6 nM.
For “AAUGGGCAGCAGAAGGCAUGUCAACGGACAUGAGGAUCACCCAUGUAGUAUAGCCGAAAGGCACAUGAGGAUAUGCUGCCCUAA” the same measures were 19.4 nM and 5.14 nM.
As for “UUUGCAUUCCGAGGAUAUUCUUUUAUUGUCUUCACAUGAGGAUCACCCAUGUGGCGCUUGCGCCGGGAGAAGGCGGUUUGCUUU”, the “apparent Kd” value runs as follows: under setting [1], 23.9 nM; under setting [2], 24.5 nM.
As for “GCGUCAGAAUUAAUUGUGUCAUACAGAAGGCAAUAUUAAGGUUAAGACAUGAGGAUCACCCAUGUUGAGGAUAUGUAGUGACGC”, the “apparent Kd” value under setting [3] amounted to 10.5 nM and the “apparent Kd” value under setting [4] is 18.6 nM.
As for “CAAAAGGAAGGAUAUACAUGUUAAUUAUCCGAAGAUGUCGUACAUGAGGAUCACCCAUGUAGAAGGUCCAAAAC”, the “apparent Kd” value reads like this: under setting [3], 30.3 nM; under setting [4], 78.7 nM.
As for “AGGGUGGGAGGAUAUCCAAUAUAUGACAUGAGGAUCACCCAUGUUUCCACUCGUACCUCCGGAGAAGGCCCUUCCA”, the “apparent Kd” value stood at 19.9 nM under setting [3] and 19.7 nM under setting [4].
On the same counts, the results for “GUGGUAUUCGUAGGAUAUCCGUCGCCACCGUGUGGAGAAGGACGAACAUGAGGAUCACCCAUGUAUCAUGGUGUGGACGCUGUC” are 92.1 nM and 86.6 nM.
As for “CGUCCGUGGGUAGUGAUCGUACAUGAGGAUCACCCAUGUGAGAAGGAUAUGCAUGCACGCGGACAGCAGAAGGUCUCACAACAA”, the “apparent Kd” value under setting [3] turned out to be 133 nM and the “apparent Kd” value under setting [4] worked out at 429 nM.
Turning to “AUAGACAUACAGCCACAUGAGGAUCACCCAUGUACGCUGACGAGAAGGGUCAGCUAGCAGAGGUGACAGGAUAUCGGACAUGAA”, the “apparent Kd” value by setting is: under setting [1], 149 nM; under setting [2], 89 nM.
“UAAAGCUCCGAGAAGGUAUGCGUACAUGAGGAUCACCCAUGUCAAAGCAUAAGGAUAUCGUGUGCGUGCGUCGAAUGUAGGAAA”: the “apparent Kd” value under setting [1] is 10.2 nM and the “apparent Kd” value under setting [2] stood at 5.55 nM.
With “ACAAAUCGAGGAUAUACAUGAGGAUCACCCAUGUGGAGCCCACUGCGCGGUUCUCAGCGUAGAAGGCGAAAACA”, the “apparent Kd” value is, setting by setting: under setting [3], 30.4 nM; under setting [4], 99.9 nM.
With “CCGAAUGUCACAGGAUAUGGUCCGGGCUCACGACCAGAAGGGUGAUCUCACAUGAGGAUCACCCAUGUGUAGGCGUUAGGCUAC”, the “apparent Kd” value reads like this: under setting [1], 35.3 nM; under setting [2], 114 nM.
For the sequence “ACAUGAGGAUCACCCAUGUUUUUCGGGUACUCUUUUUACAGCAAGGAUAUGCAUGUUUUUUUUACGCAGAAGGUGCUUUACGUC”, the “apparent Kd” value under setting [3] came out at 102 nM and the “apparent Kd” value under setting [4] was 165 nM.
Turning to “ACCCGGGCUAACAUGAGGAUCACCCAUGUGUUAUACUUAAUAUAGGAUAUGUUUAUACUUUUUGGGCAGAAGGAUGGCCCGGGU”, the “apparent Kd” value came out at 80.1 nM under setting [1] and 62.5 nM under setting [2].
With “AGAGCCGGCACCGAGGAUAUUCAUAUUAAAACAUGAGGAUCACCCAUGUAGGCCAGAAGGCCUUGGGAGAAGGCGGAUCGGCUCG”, the “apparent Kd” value is 707 nM under setting [1] and 39.5 nM under setting [2].
As for “AGAAACUACGAGAAGGACAUGUGGAAAACCGCAAACAUGAGGAUCACCCAUGUAGGAUAUCGUAGUUUCAGGAUCGUGAGAUCA”, the “apparent Kd” value came out at 772 nM under setting [3] and 148 nM under setting [4].
As to “UCAUUAUAAAUCCAUCAUAACUACAUGAGGAUCACCCAUGUGCAGGAUAUCGAUUAUUUAACUAACGAGAAGGGCAUUUACAGA”, the “apparent Kd” value runs as follows: under setting [3], 50.1 nM; under setting [4], 169 nM.
Consider “ACUUGUAAGCAGAAGGCAGUCAUUAUAUUCGUCAUGUAGACAUGAGGAUCACCCAUGUAUAGUACUGAGGAUAUGCAUCGAUAG”, for which the “apparent Kd” value worked out at 7.84 nM under setting [3] and 12.9 nM under setting [4].
Take “CAUUAAUUAAUUAUAUUAAUUAUACAGGAUAUGUAACAUGAGGAUCACCCAUGUAUUCAAUGUAAACAGAAGGGUAUAUCUAGU”: the “apparent Kd” value came out at 14.6 nM under setting [3] and 13 nM under setting [4].
For the sequence “UGUUGUAUUACAGGAUAUCUAUUGUUUUUAAUUAGAGAAGGGUAUUCACAUGAGGAUCACCCAUGUAUAUACGAGGAAGUUGUG”, the “apparent Kd” value was 50.5 nM under setting [1] and 53.4 nM under setting [2].
Take “UUUAUUUUUACAGGAUAUCAUCUAUAUAACUCAUGCACAUGUUUACAUGAGGAUCACCCAUGUUUUGAGAAGGGUAAUGAAACA”: the “apparent Kd” value is, setting by setting: under setting [1], 440 nM; under setting [2], 228 nM.
Consider “AUAGAAGACUAGAAGGACCUAGUUGUAUAUUGUCGAGGUAUAUAAUUAGGUAGGAUAUGGGACAUGAGGAUCACCCAUGUCUUG”, for which the “apparent Kd” value is, setting by setting: under setting [1], 8.27 nM; under setting [2], 7.5 nM.
With “UUAGCAACAUGAGGAUCACCCAUGUAGGAUAUCGCUAUUGUAAUCAUGAAACAUGAUUACAAUAGCGAGAAGGACAUAUGCUCC”, the “apparent Kd” value by setting is: under setting [3], 7.17 nM; under setting [4], 10.6 nM.
On to “UCAUGUAUGUAGGAUAUCGAUGUCUUCGGACAUCGAGAAGGACGUACAUGAGGAUCACCCAUGUAACUUGCAUG”, for which the “apparent Kd” value stood at 17.9 nM under setting [3] and 16.6 nM under setting [4].
On to “AAUUACAGAUAAGGAUAUUGACAUGAGGAUCACCCAUGUAUUUGGGAAUGUUUACUGAAUUCUUACGAGAAGGUAUACGUACUU”, for which the “apparent Kd” value under setting [3] was 123 nM and the “apparent Kd” value under setting [4] came to 87 nM.
In the case of “UUUUUUGUUGUGAGGAUAUCGUUGUUGUUGUGGAUCGAGAAGGCACAUGAGGAUCACCCAUGUUUGUUGUGGUU”, the “apparent Kd” value under setting [3] worked out at 89.1 nM and the “apparent Kd” value under setting [4] was 220 nM.
Regarding “UUUGAAUAGGUAGGAUAUACAUACAUUCCUACAUUACUAACAUGAGGAUCACCCAUGUAUACAUUGUAGAAGGACCAGAUUGAU”, the “apparent Kd” value was 26.1 nM under setting [3] and 23.9 nM under setting [4].
Take “AAUUAUAUACAGAAGGAGUUAUUUUGAGGAUUACUAGGAUAUGUUCACAUGAGGAUCACCCAUGUCAUAUUGGGAUUUAUUAUU”: the “apparent Kd” value under setting [3] turned out to be 19.5 nM and the “apparent Kd” value under setting [4] was 26.7 nM.
Regarding “CGGCCGGGCCGAGGAUAUAAGUCUAGGACAUGAGGAUCACCCAUGUAUGUCUUAGAAGGCGGCCCGGCCAGCCUGUUACAGGCA”, the “apparent Kd” value is, setting by setting: under setting [1], 31.2 nM; under setting [2], 5.85 nM.
Take “UUGGUUGUCGUAGGAUAUGUAGGAUAUUCCUACAUGAGGAUCACCCAUGUUAGCAUGGAAGAAGGACAGAAGGACGAUGACCAU”: the “apparent Kd” value by setting is: under setting [1], 1010 nM; under setting [2], 16.9 nM.
As for “ACAUGAGGAUCACCCAUGUAAACAUAGGAUAUUGGUGAUCAGGCAUGUUAUACAGGAUAUGUCUGCGAGAAGGAUGCACGUUGC”, the “apparent Kd” value is 583 nM under setting [1] and 465 nM under setting [2].
Regarding “UGUAUGGACAGAGGAUAUGCCGAUAGGAUUUACUAUCGAAGAAUCCUCACAUGAGGAUCACCCAUGUAGAAGGCUGUCCAUACU”, the “apparent Kd” value reads like this: under setting [3], 8.14 nM; under setting [4], 38.4 nM.
With “ACAUGAGGAUCACCCAUGUGAAAAGAAUGGCUGACACAGAGAUAGGAUAUAUGUGCAUAUCAAACAUAGAAGGGUCAUGACUGG”, the “apparent Kd” value by setting is: under setting [3], 30.3 nM; under setting [4], 30.2 nM.
In the case of “GUCGAUCACCAGAAGGACAUGAGGAUCACCCAUGUAGGAUAUGGGUAAGACGUCACAUUGGCGUGCAAACGUUUGCGUUCGUAC”, the “apparent Kd” value reads like this: under setting [1], 11.9 nM; under setting [2], 6.42 nM.
